From PMC8603004 (EFSA Journal, 2021)
Where “and” joins values, the source holds several entries; their conditions need not be identical. Equal values may be shown once.

What was measured:
[1] = First in vivo toxicokinetic study; set-up: species or system male Wistar rats; settings: after 500 mg/kg bw 14C‐3‐NOP
Procedure, shortened: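 Male Wistar rats received a single oral dose of 500 mg/kg bw 14C-labelled test compound under OECD TG 417 and were killed 48 h post-dose. Total radioactivity was measured in plasma, excreta and selected organs and tissues. Tissue levels were expressed as μg test-compound-eq/g and recovery as % of applied dose.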

[2] = Second in vivo toxicokinetic study, metabolic profile in gut and plasma; set-up: species or system male Wistar rats; settings: urine 0 to 2 h of one animal, after 500 mg/kg bw 14C‐3‐NOP
Procedure, shortened: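 Single oral dose of 500 mg/kg bw 14C-labelled test compound to male Wistar rats. One animal per time point was killed at 1, 2 and 3 h post-dose and blood was collected. Stomach, small intestine, caecum and colon contents were removed for total radioactivity. Metabolites were characterised by NMR and/or LC/MS.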

[3] = ADME of 14C‐3‐NOP following single or multiple oral administration; assay type: in vivo, rat; settings: 500 mg/kg 14C‐3‐NOP, 1 h
[4] = test system: testes and epididymides; Sertoli cells; test: Mechanistic toxicity studies; set-up: species or system rats, dogs and non‐human primates
ADME in a lactating goat = assay type: in vivo
[5] = Second goat experiment, pre‐dosed 5 days; assay type: in vivo, lactating goat
[6] = ADME in four lactating cows; assay type: in vivo
[7] = Feeding study 1 in beef cattle, NOPA in plasma; assay type: in vivo; settings: bovine, oral, 284 mg/kg
[8] = Tolerance study in dairy cows; assay type: in vivo; settings: female, Holstein Friesian, cattle, liver, kidney, muscle, fat, oral
[9] = test system: Holstein Friesian dairy cows; test: Tolerance study in dairy cows; assay type: in vivo
[10] = test system: Salmonella Typhimurium strains TA1535, TA1537, TA98, TA100, and Escherichia coli strain WP2 uvrA; test: Bacterial reverse mutation assay of NOPA; assay type: cell-based; settings: strains TA1535 and TA100, presence and absence of S9 mix, up to 5,000 μg/plate
Procedure, shortened: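 Plate-incorporation reverse mutation test on the metabolite in S. Typhimurium TA1535, TA1537, TA98 and TA100 and E. coli WP2 uvrA, with and without liver microsomal activation. Concentrations were 3, 10, 33, 100, 333, 1,000, 2,500 and 5,000 μg/plate. Each concentration and each control was plated in triplicate, and positive and negative controls were included.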

[11] = test system: whole blood human lymphocytes; test: In vitro micronucleus test of NOPA; assay type: cell-based; settings: 229 to 1,321 μg/mL, with and without metabolic activation
Procedure, shortened: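 GLP micronucleus test (OECD TG 487) on the metabolite (purity 98.4%) in human whole-blood lymphocytes. Three concentrations from 229 to 1,321 μg/mL (top about 10 mmol/L) were analysed. Treatments were a short exposure (4 + 20 h recovery) with and without metabolic activation, and a continuous treatment without activation. Micronuclei were scored.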

[12] = test system: peripheral blood reticulocytes; test: In vivo micronucleus assay of NOPA in peripheral blood reticulocytes; set-up: species or system Fischer 344 Big Blue rats; settings: days 4 and 29
Procedure, shortened: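 Fischer 344 Big Blue rats, six per sex per group, were given the metabolite by oral gavage once daily for 28 days at 10 mL/kg in phosphate-buffered saline, pH 7.4. Males received 0, 150, 300 or 600 mg/kg bw/day and females 0, 250, 500 or 1,000 mg/kg bw/day. Peripheral blood was sampled on days 4 and 29, and micronucleated reticulocytes were counted by flow cytometry. Kit positive-control samples were run; there was no concurrent positive group.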

[13] = 28‐day oral gavage study with toxicokinetic evaluation of NOPA; assay type: in vivo, CByB6F1 Hybrid mice; settings: CByB6F1 Hybrid, mouse, plasma, oral, 700 mg/kg
CByB6F1 Hybrid mice = test: as above; assay type: in vivo; settings: both sexes
[14] = Consumer exposure calculation to NOPA

In the case of `O=C(O)CCO` [3‐HPA, 3‐hydroxy‐propionic acid], the “Urinary metabolite, share of the dose administered” value [1] is reported as 7.2%, the “Urinary metabolite, share of the urine radioactivity” value [1] is reported as 47.5% and the “Urinary metabolite, share of the urine radioactivity” value [2] is reported as 58%. For the same compound, the Metabolite in epididymis [3] was 60 % TRR, the Metabolite in testes [3] was 84 % TRR and the “Metabolite in the small intestine” value ([3]; females) was 46.5 % of TRR. For the same compound, the “Metabolite in the small intestine” value ([3]; males) was 34.8 % of TRR and the Testicular/epididymal findings ([4]; 10 days after sc administration) was “absence of any testicular/epididymal abnormality”.
For `O=C(O)CCO[N+](=O)[O-]` [NOPA, 3‐nitrooxypropionic acid], the “Urinary metabolite, share of the urine radioactivity” value [2] was 20%, the “Nitrate esters in milk, not detectable (LOD)” value (ADME in a lactating goat; milk collected 0–8 h post‐dose) was under 0.82 mg 3‐NOP‐equivalent/kg and the “Nitrate esters in milk, not detectable (LOD)” value (ADME in a lactating goat; milk collected 8–24 h post‐dose) was under 0.43 mg 3‐NOP‐equivalent/kg. The “Nitrate esters in the aqueous phase of plasma, not detectable (LOD)” value ([5]; LOD ≤ 0.07) was under 0.07 mg/kg, the “Nitrate esters in the aqueous milk fraction, not detectable (LOD)” value ([5]; LOD ≤ 0.21) was under 0.21 mg/kg and the “Amount in urine, not detected above the LOQ” value ([6]; any urine sample) was ≤ 0.1 % of the dose. The “3‐NOP and NOPA in total excreta, worst‐case scenario” value ([6]; dairy cows) was at most 0.2%, the “Residue in milk, not found above the LOQ” value ([6]; in vivo) was under 8 μg 3‐NOP‐equivalents/kg and the “Residue in tissues, not found above the LOQ” value ([6]; in vivo) was under 21 μg 3‐NOP‐equivalents/kg. For the same compound, the concentration at 180 min [7] was 22.3 to 207 ng/mL, the concentration at 57 day [8] was under 5 ng/g and the “NOPA in milk, median of samples above 1 μg/kg” value ([9]; 80 mg 3‐NOP/kg feed DM) was 1.74 µg/kg. For the same compound, the “NOPA in milk, median of samples above 1 μg/kg” value ([9]; 100 mg 3‐NOP/kg feed DM, 7 cows) was 1.52 µg/kg, the “Gene mutations in bacteria” value [10] was “induced gene mutations by base pair substitutions” and the Frequency of micronuclei [11] was “No significant increase in the frequency of micronuclei”. The “Incidence of MN‐RETs” value [12] was “No significant increases in the incidence of MN‐RETs”, the half-life ([13]; female) was 42 to 72 min and the half-life ([13]; male) was 30 to 84 min. For the same compound, the “Time of rapid increase of NOPA plasma concentration” value (CByB6F1 Hybrid mice) was under 1 h, the “Susceptibility of Sertoli cells from dogs” value ([4]; ex vivo/in vitro cultures of seminiferous tubuli) was “not susceptible” and the “Consumer exposure, maximum HRP” value ([14]; Adolescents) was 0.2260 μg/kg bw per day. For the same compound, the “Consumer exposure, maximum HRP” value ([14]; Adults) was 0.1293 μg/kg bw per day, the “Consumer exposure, maximum HRP” value ([14]; Elderly) was 0.1162 μg/kg bw per day and the “Consumer exposure, maximum HRP” value ([14]; Infants) was 0.4542 μg/kg bw per day. For the same compound, the “Consumer exposure, maximum HRP” value ([14]; Other children) was 0.6 μg/kg bw per day and 0.5952 μg/kg bw per day, the “Consumer exposure, maximum HRP” value ([14]; Toddlers) was 0.4674 μg/kg bw per day and the “Consumer exposure, maximum HRP” value ([14]; Very elderly) was 0.1266 μg/kg bw per day. For the same compound, the “Maximum HRP as share of the established ADI” value ([14]; other children, ADI 1 mg/kg bw per day) was 0.06%.
For `O=C(O)C1OC(OCCCO[N+](=O)[O-])C(O)C(O)C1O` (stereo not shown) [glucuronide of 3‐NOP], the “Urinary metabolite, share of the urine radioactivity” value [2] was 11%.
